Laboratory results reported in ChEMBL document CHEMBL1133640, “Structure-activity studies including a Psi(CH(2)-NH) scan of peptide YY (PYY) active site, PYY(22-36), for interaction with rat intestinal PYY receptors: development of analogues with potent in vivo activity in the intestine” (J Med Chem, 2000).
Where a SMILES comes first, the peptide text is derived from it. Bridges are numbered along the chain shown (N, C = ends). Roman numbers before positions name the chains, in order. [ ]: non-standard residue; d: D form. Bip = N[C@@H](Cc1ccc(-c2ccccc2)cc1)C(=O)O

Experiments:
Rattus norvegicus = test: Tested for in vivo antisecretory potency for inhibiting VIP-induced (30 micro g/kg/h) secretion in isolated jejunum in anesthetized rats.(95% CL); assay type: functional; conditions: read-out: ID50 (the source's name)
How it was run: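 Rats anesthetized, saphenous vein cannulated. Isolated jejunal loop instilled with 2000 μL fluid. At the end the loop is excised, measured and weighed before and after emptying. Net water flux (μL/cm/30 min) = (F-E)2000/L; negative means absorption. 6-8 animals per dose.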

[1] = biological target: Neuropeptide Y receptor type 1 (Homo sapiens, UniProt P25929); test: Affinity against Neuropeptide Y receptor Y1 in SK-N-MC cell line; assay type: cell-based
Chain of Neuropeptide Y receptor type 1 (P25929 whole entry): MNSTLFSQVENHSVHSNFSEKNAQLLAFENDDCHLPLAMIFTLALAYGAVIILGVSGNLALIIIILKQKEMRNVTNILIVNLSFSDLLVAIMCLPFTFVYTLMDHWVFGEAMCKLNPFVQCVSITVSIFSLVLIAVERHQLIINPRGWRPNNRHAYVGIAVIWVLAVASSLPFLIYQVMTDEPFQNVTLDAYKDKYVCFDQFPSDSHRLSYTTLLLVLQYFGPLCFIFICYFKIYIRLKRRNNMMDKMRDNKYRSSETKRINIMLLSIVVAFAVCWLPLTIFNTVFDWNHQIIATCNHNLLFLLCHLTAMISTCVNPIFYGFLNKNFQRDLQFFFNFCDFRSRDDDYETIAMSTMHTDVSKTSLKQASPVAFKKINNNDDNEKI

[2] = biological target: T1, Neuropeptide Y receptor type 2 (Rattus norvegicus, UniProt Q9ERC0); test: Antisecretory potency, affinity for intestinal PYY of rat jejunum by using short circuit current (SCC) method.; assay type: tissue-based
T1 sequence (Q9ERC0 whole entry): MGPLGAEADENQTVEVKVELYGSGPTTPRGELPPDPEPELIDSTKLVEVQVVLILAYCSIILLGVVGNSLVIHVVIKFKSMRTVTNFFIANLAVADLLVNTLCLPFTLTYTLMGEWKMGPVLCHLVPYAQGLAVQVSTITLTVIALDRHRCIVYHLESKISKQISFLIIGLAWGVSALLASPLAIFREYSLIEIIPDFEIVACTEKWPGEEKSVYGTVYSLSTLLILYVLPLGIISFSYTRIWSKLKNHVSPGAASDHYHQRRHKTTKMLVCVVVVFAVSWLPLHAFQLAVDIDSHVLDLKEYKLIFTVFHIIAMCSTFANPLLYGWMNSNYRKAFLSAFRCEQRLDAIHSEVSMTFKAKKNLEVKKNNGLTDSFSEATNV

[3] = biological target: T2, Neuropeptide Y receptor type 2 (Homo sapiens, UniProt P49146); test: Affinity against Neuropeptide Y receptor Y2 in SK-N-BE2 cell line
T2 sequence (P49146 whole entry): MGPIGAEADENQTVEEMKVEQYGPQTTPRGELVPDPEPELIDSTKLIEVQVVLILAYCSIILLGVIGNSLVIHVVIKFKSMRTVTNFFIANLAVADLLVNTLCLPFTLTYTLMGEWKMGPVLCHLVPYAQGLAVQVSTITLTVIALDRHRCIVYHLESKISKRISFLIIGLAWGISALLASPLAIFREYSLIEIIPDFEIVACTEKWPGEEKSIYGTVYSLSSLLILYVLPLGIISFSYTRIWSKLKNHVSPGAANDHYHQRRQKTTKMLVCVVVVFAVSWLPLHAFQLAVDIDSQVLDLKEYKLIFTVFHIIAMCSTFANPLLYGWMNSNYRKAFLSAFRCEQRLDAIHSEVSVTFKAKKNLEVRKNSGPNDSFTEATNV

[4] = biological target: T1, Neuropeptide Y receptor type 2; test: Tested for the affinity for intestinal PYY from rat jejunum by using short circuit current (SCC) method.
Canis familiaris [5] = species: Canis familiaris; test: Peak proabsorptive effects of intralbuminal Infusion on absorption of Na+ in the ileum of awake dogs bearing ileal and/or Colonic Thiry-Vella Fistulasa; assay type: functional, organism-based; conditions: Canis lupus familiaris
Canis familiaris [6] = species: Canis familiaris; test: Peak proabsorptive effects of intralbuminal Infusion on absorption of Na+ in the colon of awake dogs bearing ileal and/or Colonic Thiry-Vella Fistulasa; assay type: functional, organism-based; conditions: Canis lupus familiaris
Canis familiaris [7] = species: Canis familiaris; test: Peak proabsorptive effects of intralbuminal Infusion on absorption of Cl- in the ileum of awake dogs bearing ileal and/or Colonic Thiry-Vella Fistulasa; assay type: functional, organism-based; conditions: Canis lupus familiaris
Canis familiaris [8] = species: Canis familiaris; test: Peak proabsorptive effects of intralbuminal Infusion on absorption of Cl- in the colon of awake dogs bearing ileal and/or Colonic Thiry-Vella Fistulasa; assay type: functional, organism-based; conditions: Canis lupus familiaris
Canis familiaris [9] = species: Canis familiaris; test: Peak proabsorptive effects of intralbuminal Infusion on absorption of water in the colon of awake dogs bearing ileal and/or Colonic Thiry-Vella Fistulasa; assay type: functional, organism-based; conditions: Canis lupus familiaris
Canis familiaris [10] = species: Canis familiaris; test: Peak proabsorptive effects of intralbuminal Infusion on absorption of water in the ileum of awake dogs bearing ileal and/or Colonic Thiry-Vella Fistulasa; assay type: functional, organism-based; conditions: Canis lupus familiaris

| Compound | IC50 [1] [µM] | IC50 [3] [µM] | IC50 [4] [µM] | ED50 (Rattus norvegicus) [µmol/kg] | also measured |
| --- | --- | --- | --- | --- | --- |
| CC(=O)N[C@@H](C)C(=O)N[C@@H](CO)C(=O)N[C@@H](CC(C)C)C(=O)N[C@@H](CCCN=C(N)N)C(=O)N[C@@H](Cc1c[nH]cn1)C(=O)N[C@@H](Cc1ccc(O)cc1)C(=O)N[C@@H](CC(C)C)C(=O)N[C@@H](CC(N)=O)C(=O)N[C@@H](Cc1c[nH]c2ccccc12)C(=O)N[C@H](C(=O)N[C@H](C(=O)N[C@@H](CCCN=C(N)N)C(=O)N[C@@H](CCC(N)=O)C(=O)N[C@@H](CCCN=C(N)N)CN[C@@H](Cc1ccc(O)cc1)C(N)=O)[C@@H](C)O)C(C)C | – | – | – | 0.00019 | – |
| CCCC[C@H](NC(=O)[C@H](CO)NC(=O)[C@H](C)NC(C)=O)C(=O)N[C@@H](CCCN=C(N)N)C(=O)N[C@@H](Cc1c[nH]cn1)C(=O)N[C@@H](Cc1ccc(O)cc1)C(=O)N[C@@H](CCCC)C(=O)N[C@@H](CC(N)=O)C(=O)N[C@@H](Cc1c[nH]c2ccccc12)C(=O)N[C@@H](CCC)C(=O)N[C@H](C(=O)N[C@@H](CCCN=C(N)N)C(=O)N[C@@H](CCC(N)=O)C(=O)N[C@@H](CCCN=C(N)N)C(=O)N[C@@H](Cc1ccc(O)cc1)C(N)=O)[C@@H](C)O | – | – | – | 1.3e-05 | – |
| CCCC[C@H](NC(=O)[C@H](CO)NC(=O)[C@H](C)NC(C)=O)C(=O)N[C@@H](CCCN=C(N)N)C(=O)N[C@@H](Cc1c[nH]cn1)C(=O)N[C@@H](Cc1ccc(O)cc1)C(=O)N[C@@H](CCCC)C(=O)N[C@@H](CC(N)=O)C(=O)N[C@@H](Cc1c[nH]c2ccccc12)C(=O)N[C@@H](CCC)C(=O)N[C@H](C(=O)N[C@@H](CCCN=C(N)N)C(=O)N[C@@H](CCC(N)=O)C(=O)N[C@@H](CCCN=C(N)N)CN[C@@H](Cc1ccc(O)cc1)C(N)=O)[C@@H](C)O | 1.57 | 0.00175 | – | 5.9e-05 | IC50 [2]: 0.00031 µM |
| CC(=O)N[C@@H](C)C(=O)N[C@@H](CO)C(=O)N[C@@H](CSSC[C@H](NC(=O)[C@H](CO)NC(=O)[C@H](C)NC(C)=O)C(=O)N[C@@H](CCCNC(=N)N)C(=O)N[C@@H](Cc1cnc[nH]1)C(=O)N[C@@H](Cc1ccc(O)cc1)C(=O)N[C@@H](CC(C)C)C(=O)N[C@@H](CC(N)=O)C(=O)N[C@@H](CC(C)C)C(=O)N[C@H](C(=O)N[C@H](C(=O)N[C@@H](CCCNC(=N)N)C(=O)N[C@@H](CCC(N)=O)C(=O)N[C@@H](CCCNC(=N)N)C(=O)N[C@@H](Cc1ccc(O)cc1)C(N)=O)[C@@H](C)O)C(C)C)C(=O)N[C@@H](CCCNC(=N)N)C(=O)N[C@@H](Cc1cnc[nH]1)C(=O)N[C@@H](Cc1ccc(O)cc1)C(=O)N[C@@H](CC(C)C)C(=O)N[C@@H](CC(N)=O)C(=O)N[C@@H](CC(C)C)C(=O)N[C@H](C(=O)N[C@H](C(=O)N[C@@H](CCCNC(=N)N)C(=O)N[C@@H](CCC(N)=O)C(=O)N[C@@H](CCCNC(=N)N)C(=O)N[C@@H](Cc1ccc(O)cc1)C(N)=O)[C@@H](C)O)C(C)C (I: Ac-ASCRHYLNLVTRQRY-NH2 / II: Ac-ASCRHYLNLVTRQRY-NH2; disulfide I:3-II:3) | – | – | – | 0.000365 | – |
| Ac-ASLRHWLNLVTRQRY-NH2 [listing 1 of 2 here] | – | – | – | 3.33e-05 | Absorption (u equiv min-1) (Canis familiaris [5]): 120; Absorption (u equiv min-1) (Canis familiaris [6]): 78; Absorption (u equiv min-1) (Canis familiaris [7]): 101; Absorption (u equiv min-1) (Canis familiaris [8]): 77; Absorption (Canis familiaris [9]): 503 µL/min; Absorption (Canis familiaris [10]): 725 µL/min |
| Ac-ASLRHWLNLVTRQRY-NH2 [listing 2 of 2 here] | 0.077 | 0.00209 | 0.0032 | – | – |
| Ac-ASLRHYLWLVTRQRY-NH2 | 0.762 | 0.158 | 0.1 | – | – |
| Ac-ASLRHYWNLVTRQRY-NH2 | 0.398 | 0.00208 | 0.0006 | – | – |

More lines, main results first:

| IC50 [1] [µM] | IC50 [3] [µM] | IC50 [4] [µM] | Compound | ED50 (Rattus norvegicus) [µmol/kg] | also measured |
| --- | --- | --- | --- | --- | --- |
| 0.25 | 0.00098 | – | CC(=O)N[C@@H](C)C(=O)N[C@@H](CO)C(=O)N[C@@H](CC(C)C)C(=O)N[C@@H](CCCN=C(N)N)C(=O)N[C@@H](Cc1c[nH]cn1)C(=O)N[C@@H](Cc1ccc(O)cc1)C(=O)N[C@@H](CC(C)C)C(=O)N[C@@H](CC(N)=O)C(=O)N[C@@H](Cc1c[nH]c2ccccc12)C(=O)N[C@H](C(=O)N[C@H](C(=O)N[C@@H](CCCN=C(N)N)C(=O)N[C@@H](CCC(N)=O)C(=O)N[C@@H](CCCN=C(N)N)C(=O)N[C@@H](Cc1ccc(O)cc1)C(N)=O)[C@@H](C)O)C(C)C | 2.1e-06 | IC50 [2]: 0.0006 µM |
| > 1 | > 0.1 | > 0.1 | CNC(=O)[C@H](Cc1ccc(O)cc1)NC(=O)[C@H](CCCNC(=N)N)NC(=O)[C@H](CCC(N)=O)NC(=O)[C@H](CCCNC(=N)N)NC(=O)[C@@H](NC(=O)[C@@H](NC(=O)[C@H](CC(C)C)NC(=O)[C@H](CC(N)=O)NC(=O)[C@H](CC(C)C)NC(=O)[C@H](Cc1c[nH]c2ccccc12)NC(=O)[C@H](Cc1cnc[nH]1)NC(=O)[C@H](CCCNC(=N)N)NC(=O)[C@H](CC(C)C)NC(=O)[C@H](CO)NC(=O)[C@H](C)NC(C)=O)C(C)C)[C@@H](C)O (Ac-ASLRHWLNLVTRQRY-NHMe) | – | – |
| 0.279 | 0.0142 | 0.00242 | CC(=O)N[C@@H](C)C(=O)N[C@@H](CO)C(=O)N[C@@H](CC(C)C)C(=O)N[C@@H](CCCN=C(N)N)C(=O)N[C@@H](Cc1c[nH]cn1)C(=O)N[C@@H](Cc1ccc(-c2ccccc2)cc1)C(=O)N[C@@H](CC(C)C)C(=O)N[C@@H](CC(N)=O)C(=O)N[C@@H](CC(C)C)C(=O)N[C@H](C(=O)N[C@H](C(=O)N[C@@H](CCCN=C(N)N)C(=O)N[C@@H](CCC(N)=O)C(=O)N[C@@H](CCCN=C(N)N)C(=O)N[C@@H](Cc1ccc(O)cc1)C(N)=O)[C@@H](C)O)C(C)C (Ac-ASLRH[Bip]LNLVTRQRY-NH2) | – | – |
| – | – | 0.0021 | Ac-ASWRHYLNLVTRQRY-NH2 | – | – |
